Activity calls are given as the source filed them. The calls are words filed in the database; no cut-off is given here.
Tests used:
[1] = system: HEK293T; assay: Inhibition of TEAD (unknown origin) transfected in HEK293T cells assessed as inhibition of TEAD transcriptional activity at 10 uM measured after 16 hrs by luciferase reporter gene assay; format: cell-based; settings: Homo sapiens
Summary of the method: (§1)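 HEK293T cells transfected with a TEAD luciferase reporter (8xGTIIC-Luciferase) and treated at 10 µM for 16 h. References were dasatinib at 100 nM and MGH-CP1 at 10 µM. β-Galactosidase activity used both to normalize luciferase and to estimate cytotoxicity; viability also checked visually. At least three independent experiments in biological triplicate; Kruskal-Wallis tests.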

[2] = molecular target: T1, Transcriptional enhancer factor TEF-4 (Homo sapiens, UniProt Q15562); assay: Binding affinity to external surface of N-terminal His6-tagged human TEAD2 (217 to 447 residues) expressed in Escherichia coli BL21(DE3) assessed as melting temperature by Nano Differential scanning fluorometry
Summary of the method: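 Thermal stability of hTEAD2_217-447 measured by NanoDSF, which reads intrinsic aromatic-residue fluorescence, with and without ligand.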

[3] = Inhibition of TEAD (unknown origin) transfected in HEK293T cells assessed as inhibition of TEAD transcriptional activity measured after 24 hrs by luciferase reporter gene assay; format: cell-based; settings: Homo sapiens, HEK-293T
[4] = system: HEK-293T; assay: Cytotoxicity against human HEK293T cells transfected with TEAD assessed as reduction of beta-galactosidase activity at 10 uM measured after 16 hrs by luciferase reporter gene assay; format: cell-based; summary of the method: as §1
[5] = system: SH-SY5Y; assay: Effect on AXL protein expression in human SH-SY5Y cells lacking YAP/TAZ expression at 10 uM measured after 48 hrs by western blot analysis; format: functional, cell-based
[6] = system: MDA-MB-231; assay: Inhibition of YAP/TAZ-TEAD interaction in human MDA-MB-231 cells assessed as reduction in Survivin protein expression at 10 uM measured after 48 hrs by western blot analysis; format: cell-based
Summary of the method: (§2)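 MDA-MB-231 cells grown in DMEM with 0.2% heat-inactivated FBS and 2 mM L-glutamine, and exposed to 10 µM for 48 h, with dasatinib at 100 nM as control. Total extracts prepared in RIPA-based buffer with protease/phosphatase inhibitors, then Western blot. At least three independent experiments in biological triplicate.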

[7] = system: HeLa; assay: Inhibition of YAP/TAZ-TEAD interaction in human HeLa cells assessed as reduction in AXL mRNA expression at 10 uM measured after 24 hrs by qRT-PCR analysis; format: cell-based
[8] = system: HeLa; assay: Inhibition of YAP/TAZ-TEAD interaction in human HeLa cells assessed as reduction in CTGF mRNA expression at 10 uM measured after 24 hrs by qRT-PCR analysis; format: cell-based
[9] = system: SH-SY5Y; assay: Effect on AXL mRNA expression in human SH-SY5Y cells lacking YAP/TAZ expression at 10 uM measured after 24 hrs by qRT-PCR analysis; format: functional, cell-based
[10] = system: MDA-MB-231; assay: Inhibition of YAP/TAZ-TEAD interaction in human MDA-MB-231 cells assessed as reduction in AXL mRNA expression at 10 uM measured after 24 hrs by qRT-PCR analysis; format: cell-based
Summary of the method: (§3)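 MDA-MB-231 cells exposed to 10 µM for 24 h, with DMSO and dasatinib (100 nM) as controls. Total RNA purified, integrity checked on agarose gel. RT-qPCR with gene-specific primers; relative expression by 2^-ΔΔCt normalized to MAN2B1. At least triplicates; Kruskal-Wallis tests.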

[11] = Inhibition of TEAD (unknown origin) transfected in HEK293T cells assessed as inhibition of TEAD transcriptional activity measured after 16 hrs by luciferase reporter gene assay; format: cell-based; settings: Homo sapiens, HEK-293T
Summary of the method: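 HEK293T cells transfected with the 8xGTIIC-Luciferase TEAD reporter. Dose-response curves used to derive IC50, with luciferase normalized to β-galactosidase.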

[12] = system: HeLa; assay: Inhibition of YAP/TAZ-TEAD interaction in human HeLa cells assessed as reduction in AXL protein expression at 10 uM measured after 48 hrs by western blot analysis; format: cell-based
[13] = system: HeLa; assay: Inhibition of YAP/TAZ-TEAD interaction in human HeLa cells assessed as reduction in CTGF protein expression at 10 uM measured after 48 hrs by western blot analysis; format: cell-based
[14] = system: MDA-MB-231; assay: Inhibition of YAP/TAZ-TEAD interaction in human MDA-MB-231 cells assessed as reduction in CTGF protein expression at 10 uM measured after 48 hrs by western blot analysis; format: cell-based; summary of the method: as §2
[15] = system: MDA-MB-231; assay: Inhibition of YAP/TAZ-TEAD interaction in human MDA-MB-231 cells assessed as reduction in AXL protein expression at 10 uM measured after 48 hrs by western blot analysis; format: cell-based; summary of the method: as §2
[16] = system: HeLa; assay: Inhibition of YAP/TAZ-TEAD interaction in human HeLa cells assessed as reduction in Cyr61 mRNA expression at 10 uM measured after 24 hrs by qRT-PCR analysis; format: cell-based
[17] = system: SH-SY5Y; assay: Effect on Cyr61 mRNA expression in human SH-SY5Y cells lacking YAP/TAZ expression at 10 uM measured after 24 hrs by qRT-PCR analysis; format: functional, cell-based
[18] = system: HeLa; assay: Inhibition of YAP/TAZ-TEAD interaction in human HeLa cells assessed as reduction in Survivin protein expression at 10 uM measured after 48 hrs by western blot analysis; format: cell-based
[19] = molecular target: T1, Transcriptional enhancer factor TEF-4; assay: Binding affinity to eGFP-fused human TEAD2 (217 to 447 residues) expressed in CHO-K1 cells by microscale thermophoresis analysis
Summary of the method: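 MST on GFP-labeled hTEAD2_217-447 in CHO-K1 cell lysate, MST power 40%. hYAP_50-102 used as control binder. Kd determined; triplicate runs on three independent cell cultures, mean ± SD.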

[20] = system: MDA-MB-231; assay: Inhibition of YAP/TAZ-TEAD interaction in human MDA-MB-231 cells assessed as reduction in Cyr61 mRNA expression at 10 uM measured after 24 hrs by qRT-PCR analysis; format: cell-based; summary of the method: as §3
[21] = system: HeLa; assay: Inhibition of YAP/TAZ-TEAD interaction in human HeLa cells assessed as reduction in Cyr61 protein expression at 10 uM measured after 48 hrs by western blot analysis; format: cell-based
[22] = system: MDA-MB-231; assay: Inhibition of YAP/TAZ-TEAD interaction in human MDA-MB-231 cells assessed as reduction in CTGF mRNA expression at 10 uM measured after 24 hrs by qRT-PCR analysis; format: cell-based; summary of the method: as §3
[23] = system: MDA-MB-231; assay: Inhibition of YAP/TAZ-TEAD interaction in human MDA-MB-231 cells assessed as reduction in Cyr61 protein expression at 10 uM measured after 48 hrs by western blot analysis; format: cell-based; summary of the method: as §2
[24] = system: MDA-MB-231; assay: Antiproliferative activity against human MDA-MB-231 cells assessed as reduction in cell proliferation at 5 uM measured after 48 hrs by IncuCyte live-cell imaging assay; format: functional
Summary of the method: (§4)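 MDA-MB-231 cells plated in triplicate at low density (2.5 × 10³ cells/well) in low serum (0.2%). Test agent added at several concentrations 24 h after plating. Cell number tracked by live-cell imaging every 3 h for up to 72 h; independent triplicates, mean ± SD, n = 3.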

[25] = system: SH-SY5Y; assay: Effect on Cyr61 protein expression in human SH-SY5Y cells lacking YAP/TAZ expression at 10 uM measured after 48 hrs by western blot analysis; format: functional, cell-based
[26] = system: SH-SY5Y; assay: Effect on CTGF mRNA expression in human SH-SY5Y cells lacking YAP/TAZ expression at 10 uM measured after 24 hrs by qRT-PCR analysis; format: functional, cell-based
[27] = system: SH-SY5Y; assay: Effect on CTGF protein expression in human SH-SY5Y cells lacking YAP/TAZ expression at 10 uM measured after 48 hrs by western blot analysis; format: functional, cell-based
[28] = system: SH-SY5Y; assay: Effect on Survivin protein expression in human SH-SY5Y cells lacking YAP/TAZ expression at 10 uM measured after 48 hrs by western blot analysis; format: functional, cell-based
[29] = system: MDA-MB-231; assay: Antiproliferative activity against human MDA-MB-231 cells assessed as reduction in cell proliferation at 10 uM measured after 48 hrs by IncuCyte live-cell imaging assay; format: functional; summary of the method: as §4
[30] = Inhibition of TEAD4/Yap1 (unknown origin) interaction measured after 24 hrs by fluorescence polarization assay; parameters: species or system Homo sapiens

T1 sequence (Q15562 whole entry, the tested form may be a part): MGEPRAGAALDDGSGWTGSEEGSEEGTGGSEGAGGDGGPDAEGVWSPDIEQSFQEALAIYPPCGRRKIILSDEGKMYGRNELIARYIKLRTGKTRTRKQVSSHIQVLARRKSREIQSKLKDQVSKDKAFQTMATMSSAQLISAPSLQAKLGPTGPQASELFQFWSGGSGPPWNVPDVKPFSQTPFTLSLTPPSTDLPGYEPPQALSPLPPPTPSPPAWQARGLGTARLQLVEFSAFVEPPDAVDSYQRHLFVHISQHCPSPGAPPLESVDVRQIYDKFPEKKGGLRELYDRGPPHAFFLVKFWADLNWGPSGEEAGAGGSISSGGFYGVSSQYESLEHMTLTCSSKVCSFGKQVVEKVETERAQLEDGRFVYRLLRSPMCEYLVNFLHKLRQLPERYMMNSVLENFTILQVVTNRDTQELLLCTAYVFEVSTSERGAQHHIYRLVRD

For `O=C(O)CCCn1cc(C(=O)NCCc2ccccc2)c(-c2ccc(Cl)c(Cl)c2)n1`, the inhibition [1] was “inactive”.
`O=C(O)c1cccnc1Nc1cccc(C(F)(F)F)c1` showed a Tm [2] of 50.3 °C.
`COc1ccc2c(c1)/C(=N/NC(=O)c1nnn(-c3ccccc3N)c1-c1ccc(Cl)c(Cl)c1)C(=O)N2` showed an IC50 [3] of 1.7 µM.
For `NCCn1cc(C(=O)NCc2ccccc2)c(-c2ccc(Cl)c(Cl)c2)n1`, the Activity [4] was “Toxic”.
In the case of `CCOC(=O)c1cn(CCCCN)nc1-c1ccc(Cl)c(Cl)c1`, the Activity [5] is reported as “inactive”, the inhibition [6] is reported as “Active” and the inhibition [7] is reported as “Active”. For the same compound, the inhibition [1] was “Active”, the inhibition [8] was “Active” and the Activity [9] was “inactive”. For the same compound, the inhibition [10] was “Active”, the IC50 [11] was 4.5 µM and the inhibition [12] was “Active”. The inhibition [13] was “Active”, the inhibition [14] was “Active” and the inhibition [15] was “Active”. For the same compound, the inhibition [16] was “Active”, the Activity [17] was “inactive” and the inhibition [18] was “Active”. For the same compound, the Kd [19] was 35 µM, the inhibition [20] was “Active” and the inhibition [21] was “Active”. The inhibition [22] was “Active”, the inhibition [23] was “Active” and the inhibition at 5 µM [24] was 40%. For the same compound, the Activity [25] was “inactive”, the Activity [26] was “inactive” and the Activity [27] was “inactive”. For the same compound, the Activity [28] was “inactive” and the inhibition at 10 µM [29] was 60%.
With `NCCCCn1cc(C(=O)NCCc2ccccc2)c(-c2ccc(Cl)c(Cl)c2)n1` the Activity [4] was “Toxic”.
With `NCCCn1cc(C(=O)NCc2ccccc2)c(-c2ccc(Cl)c(Cl)c2)n1` the Activity [4] was “Toxic”.
For `O=C(O)CCn1cc(C(=O)NCCc2ccccc2)c(-c2ccc(Cl)c(Cl)c2)n1`, the inhibition [1] was “inactive” and the Kd [19] was 5.1 µM.
In the case of `O=C(O)CCCn1cc(C(=O)NCc2ccccc2)c(-c2ccc(Cl)c(Cl)c2)n1`, the inhibition [1] is reported as “inactive” and the Kd [19] is reported as 4.6 µM.
With `NCCCCn1cc(C(=O)NCc2ccccc2)c(-c2ccc(Cl)c(Cl)c2)n1` the Activity [4] was “Toxic”.
`O=C(CCl)c1ccccc1Nc1cccc(C(F)(F)F)c1` gave an EC50 [30] of 5.9 µM.
Compound `Nc1nonc1-n1nnc(C(=O)N/N=C2\C(=O)Nc3ccccc32)c1-c1ccc(Cl)c(Cl)c1` has an IC50 [3] of 6.5 µM.
For `O=C(O)CCn1cc(C(=O)NCc2ccccc2)c(-c2ccc(Cl)c(Cl)c2)n1`, the inhibition [1] was “inactive”.
In the case of `NCCCn1cc(C(=O)NCCc2ccccc2)c(-c2ccc(Cl)c(Cl)c2)n1`, the Activity [4] is reported as “Toxic”.
With `CCOC(=O)c1cn(CCCN)nc1-c1ccc(Cl)c(Cl)c1` the inhibition [1] was “Active”.
